Test results as given in ChEMBL document CHEMBL4257495, “Crystallomycin revisited after 60 years: aspartocins B and C” (2018).
Values after ≈ are worked out from the molar mass of the structure shown. Active and inactive are the calls of the source. The calls are words filed in the database; no cut-off is given here.

Experiments:
Staphylococcus aureus [1] = assay: Antibacterial activity against Staphylococcus aureus ATCC 29213 by broth microdilution method; format: functional
Summary of the method: (§1)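 MIC by broth microdilution following CLSI guidelines, run in medium without added Ca2+ and with Ca2+ ions supplemented (level not given). Reference strains came from the Tarasevich State Research Institution collection of pathogenic microorganisms. Clinical MRSA/MRSE isolates came from the Russia Research Institute for Antibiotics Culture Collection.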

Staphylococcus aureus [2] = assay: Antibacterial activity against methicillin-resistant Staphylococcus aureus 86 by broth microdilution method; format: functional; summary of the method: as §1
Staphylococcus aureus [3] = assay: Antibacterial activity against methicillin-resistant Staphylococcus aureus 88 by broth microdilution method; format: functional; summary of the method: as §1
Staphylococcus aureus [4] = assay: Antibacterial activity against methicillin-resistant Staphylococcus aureus 71001 by broth microdilution method; format: functional; summary of the method: as §1
Staphylococcus aureus [5] = assay: Antibacterial activity against methicillin-resistant Staphylococcus aureus 20450 by broth microdilution method; format: functional; summary of the method: as §1
Staphylococcus aureus [6] = assay: Antibacterial activity against methicillin-resistant Staphylococcus aureus 17 by broth microdilution method; format: functional; summary of the method: as §1
[7] = system: Staphylococcus epidermidis; assay: Antibacterial activity against methicillin-resistant Staphylococcus epidermidis C2001 by broth microdilution method; format: functional; summary of the method: as §1
[8] = system: Staphylococcus epidermidis; assay: Antibacterial activity against methicillin-resistant Staphylococcus epidermidis 004-T1 by broth microdilution method; format: functional; summary of the method: as §1
Enterococcus faecalis [9] = assay: Antibacterial activity against Enterococcus faecalis ATCC 29212 by broth microdilution method; format: functional; summary of the method: as §1
Enterococcus gallinarum [10] = assay: Antibacterial activity against Enterococcus gallinarum VP4147 by broth microdilution method; format: functional
Staphylococcus aureus [11] = assay: Antibacterial activity against Staphylococcus aureus ATCC 29213 in presence of Ca2+ by broth microdilution method; format: functional; summary of the method: as §1
Staphylococcus aureus [12] = assay: Antibacterial activity against methicillin-resistant Staphylococcus aureus 86 in presence of Ca2+ by broth microdilution method; format: functional; summary of the method: as §1
Staphylococcus aureus [13] = assay: Antibacterial activity against methicillin-resistant Staphylococcus aureus 88 in presence of Ca2+ by broth microdilution method; format: functional; summary of the method: as §1
Staphylococcus aureus [14] = assay: Antibacterial activity against methicillin-resistant Staphylococcus aureus 71001 in presence of Ca2+ by broth microdilution method; format: functional; summary of the method: as §1
Staphylococcus aureus [15] = assay: Antibacterial activity against methicillin-resistant Staphylococcus aureus 20450 in presence of Ca2+ by broth microdilution method; format: functional; summary of the method: as §1
Staphylococcus aureus [16] = assay: Antibacterial activity against methicillin-resistant Staphylococcus aureus 17 in presence of Ca2+ by broth microdilution method; format: functional; summary of the method: as §1
[17] = system: Staphylococcus epidermidis; assay: Antibacterial activity against methicillin-resistant Staphylococcus epidermidis C2001 in presence of Ca2+ by broth microdilution method; format: functional; summary of the method: as §1
[18] = system: Staphylococcus epidermidis; assay: Antibacterial activity against methicillin-resistant Staphylococcus epidermidis 004-T1 in presence of Ca2+ by broth microdilution method; format: functional; summary of the method: as §1
[19] = system: Staphylococcus epidermidis; assay: Antibacterial activity against methicillin-resistant Staphylococcus epidermidis 20459 in presence of Ca2+ by broth microdilution method; format: functional; summary of the method: as §1
Enterococcus faecalis [20] = assay: Antibacterial activity against Enterococcus faecalis ATCC 29212 in presence of Ca2+ by broth microdilution method; format: functional
Enterococcus gallinarum [21] = assay: Antibacterial activity against Enterococcus gallinarum VP4147 in presence of Ca2+ by broth microdilution method; format: functional
Escherichia coli = assay: Antibacterial activity against Escherichia coli ATCC 25922; format: functional, organism-based; summary of the method: as §1
Aspergillus niger = assay: Antifungal activity against Aspergillus niger ATCC 16404; format: functional, organism-based
Candida albicans = assay: Antifungal activity against Candida albicans ATCC 14053; format: functional, organism-based
Staphylococcus aureus [22] = assay: Ratio of MIC for Staphylococcus aureus ATCC 29213 in absence of Ca2+ to MIC for Staphylococcus aureus ATCC 29213 in presence of Ca2+; format: functional
[23] = system: Staphylococcus epidermidis; assay: Ratio of MIC for methicillin-resistant Staphylococcus epidermidis C2001 in absence of Ca2+ to MIC for methicillin-resistant Staphylococcus epidermidis C2001 in presence of Ca2+; format: functional
[24] = system: Staphylococcus epidermidis; assay: Ratio of MIC for methicillin-resistant Staphylococcus epidermidis 004-T1 in absence of Ca2+ to MIC for methicillin-resistant Staphylococcus epidermidis 004-T1 in presence of Ca2+; format: functional
Enterococcus faecalis [25] = assay: Ratio of MIC for Enterococcus faecalis ATCC 29212 in absence of Ca2+ to MIC for Enterococcus faecalis ATCC 29212 in presence of Ca2+; format: functional
Enterococcus gallinarum [26] = assay: Ratio of MIC for Enterococcus gallinarum VP4147 in absence of Ca2+ to MIC for Enterococcus gallinarum VP4147 in presence of Ca2+; format: functional
[27] = system: Staphylococcus epidermidis; assay: Antibacterial activity against methicillin-resistant Staphylococcus epidermidis 20459 by broth microdilution method; format: functional; summary of the method: as §1

| SMILES | MIC (Staphylococcus aureus [1]) | MIC (Staphylococcus aureus [2]) | MIC (Staphylococcus aureus [3]) | MIC (Staphylococcus aureus [4]) | MIC (Staphylococcus aureus [5]) | MIC (Staphylococcus aureus [6]) | MIC [7] | MIC [8] | MIC (Enterococcus faecalis [9]) | MIC (Enterococcus gallinarum [10]) | MIC (Staphylococcus aureus [11]) | MIC (Staphylococcus aureus [12]) | MIC (Staphylococcus aureus [13]) | MIC (Staphylococcus aureus [14]) | MIC (Staphylococcus aureus [15]) | MIC (Staphylococcus aureus [16]) | MIC [17] | MIC [18] | MIC [19] | MIC (Enterococcus faecalis [20]) | further results |
| --- | --- | --- | --- | --- | --- | --- | --- | --- | --- | --- | --- | --- | --- | --- | --- | --- | --- | --- | --- | --- | --- |
| CCC(C)CCCCCCC/C=C\CC(=O)N[C@@H](CC(=O)O)C(=O)N[C@@H]1C(=O)N2CCCC[C@@H]2C(=O)N[C@@H]([C@H](C)C(=O)O)C(=O)N[C@@H](CC(=O)O)C(=O)NCC(=O)N[C@@H](CC(=O)O)C(=O)NCC(=O)N[C@H](C(C)N)C(=O)N[C@@H](C(C)C)C(=O)N2CCC[C@H]2C(=O)N[C@@H]1C (some centres undefined) | 4 to 8 µg/mL (≈ 3.03 to 6.07 µM) | 8 µg/mL (≈ 6.07 µM) | 8 µg/mL (≈ 6.07 µM) | 8 µg/mL (≈ 6.07 µM) | 8 µg/mL (≈ 6.07 µM) | 8 µg/mL (≈ 6.07 µM) | 4 to 8 µg/mL (≈ 3.03 to 6.07 µM) | 16 µg/mL (≈ 12.1 µM) | 16 µg/mL (≈ 12.1 µM) | 16 µg/mL (≈ 12.1 µM) | 2 µg/mL | 2 µg/mL | 2 µg/mL | 2 µg/mL | 1 to 2 µg/mL | 4 µg/mL | 2 µg/mL | 4 µg/mL | 4 µg/mL | 8 µg/mL | MIC (Enterococcus gallinarum [21]): 4 to 8 µg/mL; Activity (Escherichia coli): inactive; Activity (Aspergillus niger): inactive; Activity (Candida albicans): inactive; Ratio (Staphylococcus aureus [22]): 2 - 8; Ratio [23]: 2 - 8; Ratio [24]: 2 - 8; Ratio (Enterococcus faecalis [25]): 2 - 8; Ratio (Enterococcus gallinarum [26]): 2 - 8 |
| CC(C)CCCCCCC/C=C/CC(=O)N[C@@H](CC(=O)O)C(=O)N[C@@H]1C(=O)N2CCCC[C@@H]2C(=O)N[C@@H]([C@H](C)C(=O)O)C(=O)N[C@@H](CC(=O)O)C(=O)NCC(=O)N[C@@H](CC(=O)O)C(=O)NCC(=O)N[C@H](C(C)N)C(=O)N[C@@H](C(C)C)C(=O)N2CCC[C@H]2C(=O)N[C@@H]1C (some centres undefined) | 16 µg/mL (≈ 12.3 µM) | 16 µg/mL (≈ 12.3 µM) | 16 µg/mL (≈ 12.3 µM) | 16 µg/mL (≈ 12.3 µM) | 16 µg/mL (≈ 12.3 µM) | – | 16 µg/mL (≈ 12.3 µM) | 32 µg/mL (≈ 24.5 µM) | – | – | 4 µg/mL | 4 µg/mL | 4 µg/mL | 4 µg/mL | 2 µg/mL | 4 µg/mL | 4 µg/mL | 4 µg/mL | 4 µg/mL | 8 µg/mL | MIC (Enterococcus gallinarum [21]): 4 to 8 µg/mL; Activity (Escherichia coli): inactive; Activity (Aspergillus niger): inactive; Activity (Candida albicans): inactive; Ratio (Staphylococcus aureus [22]): 2 - 8; Ratio [23]: 2 - 8; Ratio [24]: 2 - 8 |
| CCCCCCCCCC(=O)N[C@@H](Cc1c[nH]c2ccccc12)C(=O)N[C@@H](CC(N)=O)C(=O)N[C@@H](CC(=O)O)C(=O)N[C@@H]1C(=O)NCC(=O)N[C@@H](CCCN)C(=O)N[C@@H](CC(=O)O)C(=O)N[C@H](C)C(=O)N[C@@H](CC(=O)O)C(=O)NCC(=O)N[C@H](CO)C(=O)N[C@@H]([C@H](C)CC(=O)O)C(=O)N[C@@H](CC(=O)c2ccccc2N)C(=O)O[C@@H]1C [DAPTOMYCIN] | 0.5 µg/mL (≈ 0.309 µM) | 1 µg/mL (≈ 0.617 µM) | 0.5 to 1 µg/mL (≈ 0.309 to 0.617 µM) | 0.5 to 1 µg/mL (≈ 0.309 to 0.617 µM) | 1 µg/mL (≈ 0.617 µM) | 2 µg/mL (≈ 1.23 µM) | 1 µg/mL (≈ 0.617 µM) | 1 µg/mL (≈ 0.617 µM) | 4 µg/mL (≈ 2.47 µM) | 8 µg/mL (≈ 4.94 µM) | – | – | – | – | – | – | – | – | – | – | MIC [27]: 1 µg/mL (≈ 0.617 µM) |
